Measured values collected from several papers.
Lines come from different studies, so protocols differ.
TMEM97: Sigma intracellular receptor 2 (TMEM97, Homo sapiens, UniProt Q5BJF2)
CHRM3: Muscarinic acetylcholine receptor M3 (CHRM3, Homo sapiens, UniProt P20309)
PTGS2: Prostaglandin G/H synthase 2 (PTGS2, Homo sapiens, UniProt P35354)

Structure (SMILES)	target	assay	conditions	quantity	result
CN1CC[C@@]23CCCC[C@@H]2[C@@H]1Cc1ccc(O)cc13	TMEM97	ligand displacement, radioligand	–	Ki	2.94 µM
C[C@@H]1NC(=O)[C@H](CC(N)=O)NC(=O)[C@H](Cc2ccccc2)NC(=O)[C@@H]2Cc3ccccc3CN2C(=O)[C@H](CCCNC(=N)N)NC(=O)[C@@H]2CCCN2C(=O)[C@H]2CCCN2C(=O)[C@H](Cc2ccccc2)NC1=O	Melanocyte-stimulating hormone receptor (Mc1r, Mus musculus, UniProt Q01727)	reporter gene, agonist	–	EC50	> 100 µM
CCCCCCCCCCCCNCCCc1ccc([N+](=O)[O-])cc1	CHRM3	ligand displacement, radioligand	–	Ki	3.3 µM
Clc1cccc(N2CCNCC2)c1Cl	CHRM3	ligand displacement, radioligand	cell membranes	Ki	25.1 µM
CN1C(=O)C(=Cc2cn(-c3nc(N4CCCC4)nc(N4CCOCC4)n3)c3ccccc23)C(=O)N(C)C1=O	PTGS2	enzyme activity, inhibitor	–	IC50	6 µM
CN[C@@H](C)[C@@H](O)c1ccccc1	TMEM97	ligand displacement, radioligand	–	Ki	> 10 µM
CN1C(=O)C(=Cc2cn(-c3nc(Cl)nc(N4CCOCC4)n3)c3ccccc23)C(=O)N(C)C1=O	PTGS2	enzyme activity, inhibitor	–	IC50	0.1 µM
O=c1[nH]c2ccccc2n1CCCN1CCC(n2c(=O)[nH]c3cc(Cl)ccc32)CC1	Alpha-1D adrenergic receptor (ADRA1D, Homo sapiens, UniProt P25100)	cell-free assay	–	Ki	0.71 µM
